{
  "source": "paper PMC3540799",
  "about": "(NeuroImage, 2012)",
  "key": {"HDAC class IIa enzymes": {"system": "HDAC class IIa enzymes", "assay": "SAHA-mediated dose-dependent inhibition of [18F]FAHA accumulation in the brain", "type": "in vivo, rhesus macaques", "conditions": "pretreatment with increasing doses of SAHA; blood plasma"}, "[1]": {"conditions": "cited from earlier work"}, "[2]": {"assay": "Dynamic PET/CT/MRI of the brain with compartmental pharmacokinetic modeling", "type": "in vivo, rhesus macaques", "conditions": "for k1 (influx rate constant) / k2 (efflux rate constant) / k3 rate constant: baseline", "procedure,_shortened": "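Four rhesus macaques (2 male, 2 female): atropine 0.04 mg/kg i.m., ketamine 10–15 mg/kg i.m., isoflurane 1–3% in oxygen; i.v. tracer via saphenous vein. Baseline dynamic PET with the 18F-labelled HDAC substrate and, separately, its 18F-labelled cleavage product. Carotid-derived plasma input was corrected by plasma-to-blood ratio and radio-HPLC metabolite fractions. Rate constants came from two-input, three-tissue-compartment fitting of regional brain time-activity curves.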"}, "[3]": {"assay": "Radioactivity and radiolabeled metabolites in blood plasma", "type": "in vivo, rhesus macaques", "procedure,_shortened": "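Macaques received atropine and ketamine i.m., then isoflurane 1–3% in oxygen. Tracer was given i.v. via saphenous vein, and venous blood (0.5 mL) was drawn at 0, 1, 2, 3, 5, 10 and 30 min. Whole blood and plasma were gamma counted. Heparinized plasma was extracted with 3 volumes acetonitrile and run on radio-HPLC. Parent and metabolite fractions came from peak areas, expressed as %ID/mL.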"}, "[4]": {"conditions": "up to 3 hours post radiotracer administration; ref Nishii et al., 2011; cited from earlier work"}, "class IIa HDACs": {"system": "class IIa HDACs", "type": "biochemical", "conditions": "non-radiolabeled FAHA; 10 ng enzyme, 30 min at 30°C"}, "[5]": {"conditions": "at 30 min after the radiotracer administration; ref Nishii R, 2007; cited from earlier work"}, "[6]": {"conditions": "ref Hendricks, et al 2011, Zeglis"}},
  "note": "Read-outs that look alike come from different tables or passages of the source.",
  "data": [
    {"compound": "O=C(CCCCCCC(=O)Nc1ccccc1)NO", "note": "[SAHA, vorinostat]", "values": [
      {"measurement": "effect on circulation half-time and AUC of [18F]FAHA", "setting": "HDAC class IIa enzymes", "value": "dose-dependent log-linear increase"}
    ]},
    {"compound": "Nc1ccccc1NC(=O)c1ccc(CN[11C](=O)OCc2cccnc2)cc1", "note": "[[^11C]MS-275]", "values": [
      {"measurement": "accumulation in the brain (PET)", "setting": "[1]; ref Hooker, et al 2010", "value": "did not accumulate in the brain"},
      {"measurement": "blood-brain barrier (BBB) permeability", "setting": "[1]; ref Hooker, et al 2010", "value": "poor"}
    ]},
    {"compound": "O=C(O)C[18F]", "note": "[[^18F]FACE, [^18F]fluoroacetate]", "values": [
      {"measurement": "brain-to-muscle concentration ratio", "setting": "[2]; 30 min post injection", "value": "0.78±0.28"},
      {"measurement": "whole brain-to-blood concentration ratio", "setting": "[2]; 30 min post injection", "value": "0.55±0.18"},
      {"measurement": "k1 (influx rate constant)", "setting": "[2]; Amygdala", "value": "0.020 ± 0.035"},
      {"measurement": "k2 (efflux rate constant)", "setting": "[2]; Amygdala", "value": "0.088 ± 0.063"},
      {"measurement": "k3 rate constant", "setting": "[2]; Amygdala", "value": "0.047 ± 0.040"},
      {"measurement": "k1 (influx rate constant)", "setting": "[2]; Cerebellum", "value": "0.055 ± 0.054"},
      {"measurement": "k2 (efflux rate constant)", "setting": "[2]; Cerebellum", "value": "0.202 ± 0.125"},
      {"measurement": "k3 rate constant", "setting": "[2]; Cerebellum", "value": "0.044 ± 0.066"},
      {"measurement": "k1 (influx rate constant)", "setting": "[2]; Hippocampus", "value": "0.021 ± 0.034"},
      {"measurement": "k2 (efflux rate constant)", "setting": "[2]; Hippocampus", "value": "0.118 ± 0.031"},
      {"measurement": "k3 rate constant", "setting": "[2]; Hippocampus", "value": "0.054 ± 0.039"},
      {"measurement": "k1 (influx rate constant)", "setting": "[2]; Inferior colliculus", "value": "0.019 ± 0.045"},
      {"measurement": "k2 (efflux rate constant)", "setting": "[2]; Inferior colliculus", "value": "0.034 ± 0.024"},
      {"measurement": "k3 rate constant", "setting": "[2]; Inferior colliculus", "value": "0.022 ± 0.021"},
      {"measurement": "k1 (influx rate constant)", "setting": "[2]; Nucleus accumbens", "value": "0.056 ± 0.052"},
      {"measurement": "k2 (efflux rate constant)", "setting": "[2]; Nucleus accumbens", "value": "0.179 ± 0.146"},
      {"measurement": "k3 rate constant", "setting": "[2]; Nucleus accumbens", "value": "0.025 ± 0.034"},
      {"measurement": "k1 (influx rate constant)", "setting": "[2]; Peri-aqueductal gray", "value": "0.021 ± 0.044"},
      {"measurement": "k2 (efflux rate constant)", "setting": "[2]; Peri-aqueductal gray", "value": "0.050 ± 0.034"},
      {"measurement": "k3 rate constant", "setting": "[2]; Peri-aqueductal gray", "value": "0.026 ± 0.023"},
      {"measurement": "k1 (influx rate constant)", "setting": "[2]; Putamen", "value": "0.024 ± 0.033"},
      {"measurement": "k2 (efflux rate constant)", "setting": "[2]; Putamen", "value": "0.059 ± 0.063"},
      {"measurement": "k3 rate constant", "setting": "[2]; Putamen", "value": "0.026 ± 0.031"},
      {"measurement": "k1 (influx rate constant)", "setting": "[2]; Temporal cortex", "value": "0.016 ± 0.046"},
      {"measurement": "k2 (efflux rate constant)", "setting": "[2]; Temporal cortex", "value": "0.037 ± 0.014"},
      {"measurement": "k3 rate constant", "setting": "[2]; Temporal cortex", "value": "0.033 ± 0.018"},
      {"measurement": "k1 (influx rate constant)", "setting": "[2]; Thalamus", "value": "0.020 ± 0.482"},
      {"measurement": "k2 (efflux rate constant)", "setting": "[2]; Thalamus", "value": "0.048 ± 0.067"},
      {"measurement": "k3 rate constant", "setting": "[2]; Thalamus", "value": "0.022 ± 0.022"},
      {"measurement": "k1 (influx rate constant)", "setting": "[2]; White matter", "value": "0.015 ± 0.019"},
      {"measurement": "k2 (efflux rate constant)", "setting": "[2]; White matter", "value": "0.089 ± 0.103"},
      {"measurement": "k3 rate constant", "setting": "[2]; White matter", "value": "0.029 ± 0.022"},
      {"measurement": "k1 (influx rate constant)", "setting": "[2]; Whole brain", "value": "0.045 ± 0.034"},
      {"measurement": "k2 (efflux rate constant)", "setting": "[2]; Whole brain", "value": "0.170 ± 0.145"},
      {"measurement": "k3 rate constant", "setting": "[2]; Whole brain", "value": "0.033 ± 0.065"},
      {"measurement": "efflux rate constant k2FACE relative to that of [18F]FAHA", "setting": "[2]; fold less than [18F]FAHA", "value": "4 to 10", "unit": "fold"},
      {"measurement": "[18F]fluoride in blood plasma", "setting": "[3]; 30 min post [18F]FACE administration", "value": "< 2 % of total radioactivity"},
      {"measurement": "Partition of [18F]FACE-derived radioactivity in blood between RBCs and plasma", "setting": "[3]; rhesus monkey, in vivo", "value": "70.2±8.4", "unit": "%"},
      {"measurement": "[18F]fluorocitrate anabolite in blood", "setting": "[4]", "value": "not detectable"}
    ]},
    {"compound": "O=C(C[18F])NCCCCCC(=O)Nc1ccccc1", "note": "[[^18F]FAHA, 6-([^18F]fluoroacetamido)-1-hexanoicanilide]", "values": [
      {"measurement": "Kcat values for class IIa HDACs compared with other classes of HDACs", "setting": "class IIa HDACs", "value": "two orders of magnitude higher"},
      {"measurement": "k1 (influx rate constant)", "setting": "[2]; Amygdala", "value": "0.512 ± 0.1283"},
      {"measurement": "k2 (efflux rate constant)", "setting": "[2]; Amygdala", "value": "0.493 ± 0.118"},
      {"measurement": "k3 rate constant", "setting": "[2]; Amygdala", "value": "0.259 ± 0.093"},
      {"measurement": "k1 (influx rate constant)", "setting": "[2]; Cerebellum", "value": "0.645 ± 0.2594"},
      {"measurement": "k2 (efflux rate constant)", "setting": "[2]; Cerebellum", "value": "1.001 ± 0.475"},
      {"measurement": "k3 rate constant", "setting": "[2]; Cerebellum", "value": "0.380 ± 0.279"},
      {"measurement": "k1 (influx rate constant)", "setting": "[2]; Hippocampus", "value": "0.595 ± 0.071"},
      {"measurement": "k2 (efflux rate constant)", "setting": "[2]; Hippocampus", "value": "0.883 ± 0.738"},
      {"measurement": "k3 rate constant", "setting": "[2]; Hippocampus", "value": "0.279 ± 0.213"},
      {"measurement": "k1 (influx rate constant)", "setting": "[2]; Inferior colliculus", "value": "0.706 ± 0.2366"},
      {"measurement": "k2 (efflux rate constant)", "setting": "[2]; Inferior colliculus", "value": "0.644 ± 0.312"},
      {"measurement": "k3 rate constant", "setting": "[2]; Inferior colliculus", "value": "0.267 ± 0.108"},
      {"measurement": "k1 (influx rate constant)", "setting": "[2]; Nucleus accumbens", "value": "0.626 ± 0.5812"},
      {"measurement": "k2 (efflux rate constant)", "setting": "[2]; Nucleus accumbens", "value": "1.181 ± 1.6532"},
      {"measurement": "k3 rate constant", "setting": "[2]; Nucleus accumbens", "value": "0.401 ± 0.296"},
      {"measurement": "k1 (influx rate constant)", "setting": "[2]; Peri-aqueductal gray", "value": "0.619 ± 0.2961"},
      {"measurement": "k2 (efflux rate constant)", "setting": "[2]; Peri-aqueductal gray", "value": "0.554 ± 0.256"},
      {"measurement": "k3 rate constant", "setting": "[2]; Peri-aqueductal gray", "value": "0.236 ± 0.088"},
      {"measurement": "k1 (influx rate constant)", "setting": "[2]; Putamen", "value": "0.708 ± 0.3726"},
      {"measurement": "k2 (efflux rate constant)", "setting": "[2]; Putamen", "value": "0.731 ± 0.617"},
      {"measurement": "k3 rate constant", "setting": "[2]; Putamen", "value": "0.328 ± 0.079"},
      {"measurement": "k1 (influx rate constant)", "setting": "[2]; Temporal cortex", "value": "0.438 ± 0.2453"},
      {"measurement": "k2 (efflux rate constant)", "setting": "[2]; Temporal cortex", "value": "0.558 ± 0.2452"},
      {"measurement": "k3 rate constant", "setting": "[2]; Temporal cortex", "value": "0.158 ± 0.056"},
      {"measurement": "k1 (influx rate constant)", "setting": "[2]; Thalamus", "value": "0.765 ± 0.4308"},
      {"measurement": "k2 (efflux rate constant)", "setting": "[2]; Thalamus", "value": "0.604 ± 0.365"},
      {"measurement": "k3 rate constant", "setting": "[2]; Thalamus", "value": "0.192 ± 0.032"},
      {"measurement": "k1 (influx rate constant)", "setting": "[2]; White matter", "value": "0.463 ± 0.2052"},
      {"measurement": "k2 (efflux rate constant)", "setting": "[2]; White matter", "value": "0.810 ± 0.269"},
      {"measurement": "k3 rate constant", "setting": "[2]; White matter", "value": "0.187 ± 0.135"},
      {"measurement": "k1 (influx rate constant)", "setting": "[2]; Whole brain", "value": "0.424 ± 0.2637"},
      {"measurement": "k2 (efflux rate constant)", "setting": "[2]; Whole brain", "value": "0.611 ± 0.5713"},
      {"measurement": "k3 rate constant", "setting": "[2]; Whole brain", "value": "0.192 ± 0.222"},
      {"measurement": "whole brain Ki of [18F]FAHA relative to Ki of [18F]FACE", "setting": "[2]; whole brain", "value": "about 50 fold"},
      {"measurement": "fraction of [18F]FAHA catabolized to [18F]FACE in blood plasma", "setting": "[3]; by 30 min post injection", "value": "almost all"},
      {"measurement": "accumulation of [18F]FAHA in the brain", "setting": "[5]", "value": "significant accumulation"}
    ]},
    {"compound": "O=C(CCCCCCC(=O)Nc1ccc([18F])cc1)NO", "note": "[[^18F]SAHA, [^18F]suberoylanilide hydroxamic acid]", "values": [
      {"measurement": "accumulation in the brain (PET)", "setting": "[1]; [6]", "value": "did not accumulate in the brain"},
      {"measurement": "washout from the brain", "setting": "[1]; [6]", "value": "excessive washout"}
    ]}
  ]
}
